Assay results reported in ChEMBL document CHEMBL3351838, “Ligand-based pharmacophore modeling and virtual screening for the discovery of novel 17β-hydroxysteroid dehydrogenase 2 inhibitors” (J Med Chem, 2014).

Legend:
[1] = biological target: T1, 17-beta-hydroxysteroid dehydrogenase type 2 (Homo sapiens) (UniProt P37059); assay: Inhibition of 17beta-HSD2 (unknown origin) expressed in HEK293 cells lysate assessed as residual enzyme activity at 20 uM; format: cell-free
T1 sequence (whole entry): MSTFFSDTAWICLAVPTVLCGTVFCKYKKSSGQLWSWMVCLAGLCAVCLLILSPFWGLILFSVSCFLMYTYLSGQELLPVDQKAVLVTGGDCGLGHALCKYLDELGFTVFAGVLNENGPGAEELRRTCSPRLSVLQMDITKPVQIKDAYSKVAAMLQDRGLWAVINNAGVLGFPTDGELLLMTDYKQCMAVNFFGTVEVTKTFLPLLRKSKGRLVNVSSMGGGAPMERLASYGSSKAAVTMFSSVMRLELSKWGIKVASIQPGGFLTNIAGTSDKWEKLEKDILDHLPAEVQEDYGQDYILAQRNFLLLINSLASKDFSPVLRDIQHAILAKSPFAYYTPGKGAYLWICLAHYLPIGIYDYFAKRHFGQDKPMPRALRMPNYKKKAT
How it was run: (§1)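 Human 17β-HSD2 from lysates of calcium-phosphate-transfected HEK-293 cells (harvested 48 h). Incubated 10 min at 37 °C in TS2 buffer (pH 7.4) with inhibitor or 0.2% DMSO/chloroform. Substrate 190 nM unlabeled plus 10 nM radiolabeled estradiol with 500 μM NAD+. Stopped with excess estradiol/estrone. Radiolabeled steroids separated by TLC and counted; at least three independent measurements. Rest activity at 20 μM as % of control.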

[2] = biological target: T2, 17-beta-hydroxysteroid dehydrogenase type 3 (Homo sapiens) (UniProt P37058); assay: Inhibition of 17beta-HSD3 (unknown origin) expressed in intact HEK293 cells assessed as residual enzyme activity at 20 uM; format: cell-based
T2 sequence (whole entry): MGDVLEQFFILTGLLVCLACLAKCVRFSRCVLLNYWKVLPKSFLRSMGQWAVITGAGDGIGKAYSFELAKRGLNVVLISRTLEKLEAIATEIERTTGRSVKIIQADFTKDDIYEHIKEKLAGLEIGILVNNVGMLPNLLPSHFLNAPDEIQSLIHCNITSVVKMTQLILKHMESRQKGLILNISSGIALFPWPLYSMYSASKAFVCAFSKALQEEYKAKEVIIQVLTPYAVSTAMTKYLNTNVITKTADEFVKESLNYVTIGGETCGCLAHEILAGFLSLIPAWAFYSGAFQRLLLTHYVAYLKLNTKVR
How it was run: (§2)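 HEK-293 cells transiently transfected with 17β-HSD3 by calcium phosphate were seeded at 15 000 cells/well and tested 24 h later in charcoal-treated DMEM. Inhibitor was preincubated 20 min at 37 °C. Substrate was 190 nM unlabeled plus 10 nM radiolabeled androstenedione for 30 min. Reactions stopped with excess androstenedione/testosterone. TLC separation and scintillation counting.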

[3] = biological target: T3, 17-beta-hydroxysteroid dehydrogenase type 2 (Homo sapiens, UniProt P37059); assay: Inhibition of 17beta-HSD2 (unknown origin) expressed in HEK293 cells lysate; format: cell-free; how it was run: as §1
T3 sequence (P37059 whole entry): T1 sequence (whole entry)

[4] = biological target: T4, 11-beta-hydroxysteroid dehydrogenase type 2 (Homo sapiens) (UniProt P80365); assay: Inhibition of 11beta-HSD2 (unknown origin) expressed in HEK293 cells lysate assessed as residual enzyme activity at 20 uM; format: cell-free
T4 sequence (whole entry): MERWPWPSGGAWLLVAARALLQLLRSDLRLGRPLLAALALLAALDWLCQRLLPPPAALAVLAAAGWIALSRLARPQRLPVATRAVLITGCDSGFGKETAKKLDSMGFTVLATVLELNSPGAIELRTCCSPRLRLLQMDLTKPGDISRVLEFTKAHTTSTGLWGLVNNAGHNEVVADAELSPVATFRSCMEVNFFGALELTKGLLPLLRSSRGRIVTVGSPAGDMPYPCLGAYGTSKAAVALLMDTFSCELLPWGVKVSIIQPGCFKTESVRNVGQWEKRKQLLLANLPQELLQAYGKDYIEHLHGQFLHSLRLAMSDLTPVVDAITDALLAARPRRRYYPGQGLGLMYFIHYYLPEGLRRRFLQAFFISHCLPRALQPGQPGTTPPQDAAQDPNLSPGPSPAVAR
How it was run: (§3)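 Lysates of stably transfected cells expressing 11β-HSD1 or 11β-HSD2, 10 min at 37 °C in TS2 buffer (pH 7.4) with inhibitor or 0.2% DMSO solvent. Reactions stopped after 10 min with excess unlabeled cortisone/cortisol. Steroids separated by TLC and quantified by scintillation counting. At least three independent measurements. Lines 2 and 3 report rest activity at 20 μM as % of control.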

[5] = biological target: T3, 17-beta-hydroxysteroid dehydrogenase type 2; assay: Inhibition of 17beta-HSD2 (unknown origin) expressed in intact HEK293 cells; format: cell-based
How it was run: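 Transfected HEK-293 cells were seeded at 15 000 cells/well 24 h after transfection and assayed 24 h later in charcoal-treated DMEM. Inhibitor was preincubated 20 min at 37 °C, followed by 190 nM unlabeled plus 10 nM radiolabeled estradiol for 20 min. Reactions stopped with excess estradiol/estrone. Steroids separated by TLC and measured by scintillation counting.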

[6] = biological target: T5, 17-beta-hydroxysteroid dehydrogenase type 1 (Homo sapiens) (UniProt P14061); assay: Inhibition of 17beta-HSD1 (unknown origin) expressed in HEK293 cells lysate assessed as residual enzyme activity at 20 uM; format: cell-free
T5 sequence (whole entry): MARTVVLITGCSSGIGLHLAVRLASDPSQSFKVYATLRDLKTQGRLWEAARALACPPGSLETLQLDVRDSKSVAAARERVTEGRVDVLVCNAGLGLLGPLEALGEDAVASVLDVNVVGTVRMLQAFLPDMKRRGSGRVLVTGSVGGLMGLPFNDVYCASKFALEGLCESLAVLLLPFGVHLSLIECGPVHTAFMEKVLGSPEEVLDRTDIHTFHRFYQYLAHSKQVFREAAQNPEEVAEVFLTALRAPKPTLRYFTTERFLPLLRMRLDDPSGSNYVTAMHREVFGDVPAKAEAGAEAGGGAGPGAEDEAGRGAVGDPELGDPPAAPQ
How it was run: (§4)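 Lysate of HEK-293 cells transfected by calcium phosphate with human 17β-HSD1, harvested after 48 h. Incubated 10 min at 37 °C in TS2 buffer (pH 7.4) with inhibitor or 0.2% DMSO/chloroform. Substrate 190 nM unlabeled plus 10 nM radiolabeled estrone with 500 μM NADPH. Stopped with excess estradiol/estrone. TLC separation and scintillation counting; at least three independent measurements.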

[7] = biological target: T6, 11-beta-hydroxysteroid dehydrogenase 1 (Homo sapiens, UniProt P28845); assay: Inhibition of 11beta-HSD1 (unknown origin) expressed in HEK293 cells lysate assessed as residual enzyme activity at 20 uM; format: cell-free; how it was run: as §3
Target sequence in this assay (P28845 whole entry, looked up): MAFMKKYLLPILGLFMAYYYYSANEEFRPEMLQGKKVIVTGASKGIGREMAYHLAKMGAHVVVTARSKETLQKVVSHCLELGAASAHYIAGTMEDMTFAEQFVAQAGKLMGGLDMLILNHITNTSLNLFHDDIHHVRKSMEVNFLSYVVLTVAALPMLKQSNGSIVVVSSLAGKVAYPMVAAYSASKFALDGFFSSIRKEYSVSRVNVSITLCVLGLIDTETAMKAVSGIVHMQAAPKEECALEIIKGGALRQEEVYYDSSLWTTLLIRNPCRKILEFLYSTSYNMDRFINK

[8] = biological target: T6, 11-beta-hydroxysteroid dehydrogenase 1; assay: Inhibition of 11beta-HSD1 (unknown origin) expressed in HEK293 cells lysate; format: cell-free; how it was run: as §3
Target sequence in this assay (P28845 whole entry): as the sequence (P28845 whole entry, looked up) above

[9] = biological target: T7, 17-beta-hydroxysteroid dehydrogenase type 3 (Homo sapiens, UniProt P37058); assay: Inhibition of 17beta-HSD3 (unknown origin) expressed in intact HEK293 cells; format: cell-based; how it was run: as §2
T7 sequence (P37058 whole entry): T2 sequence (whole entry)

[10] = biological target: T8, 17-beta-hydroxysteroid dehydrogenase type 1 (Homo sapiens, UniProt P14061); assay: Inhibition of 17beta-HSD1 (unknown origin) expressed in HEK293 cells lysate; format: cell-free; how it was run: as §4
T8 sequence (P14061 whole entry): T5 sequence (whole entry)

Structure (SMILES) | Activity [1] | IC50 [3] | Activity [4] | Activity [6] | also measured
COc1ccc(/C=N/NC(=O)COc2c(Br)cc(C)cc2Br)c(OC)c1 | 38% |  |  |  | 
O=S(=O)(Nc1ccc(O)cc1)c1ccc(Cl)cc1 | 55% |  |  |  | 
CCc1ccc(CC)c(S(=O)(=O)Nc2cc(OC)ccc2OC)c1 | > 70% |  |  |  | 
Cc1cc(S(=O)(=O)Nc2cc(Cl)ccc2O)ccc1F | 44% |  |  |  | 
COc1ccc(S(=O)(=O)Nc2ccc(O)c3c2CCCC3)cc1 |  | 9.6 µM | > 70% | > 70% | Activity [2]: > 70%; IC50 [8]: 8.1 µM
O=S(=O)(Nc1cccc(Cl)c1)c1ccc(F)cc1 | > 70% |  |  |  | 
Cc1ccc(NS(=O)(=O)c2ccc(Cl)cc2)cc1O | 45% |  |  |  | 
COc1cc(C)c(S(=O)(=O)Nc2cccc(O)c2)cc1C | 15% | 6.9 µM | > 70% | > 70% | Activity [2]: > 70%; Activity [7]: > 70%
O=S(=O)(Nc1ccccc1F)c1ccc(Br)cc1 | > 70% |  |  |  | 
Cc1cc(C)c(OCC(=O)N/N=C/c2ccc(O)cc2O)c(Br)c1 | 9% | 4.1 µM | 61% | 52% | IC50 [9]: 1.6 µM; IC50 [5]: 23 µM; Activity [7]: 69%
CCC(=O)c1ccc(OS(=O)(=O)c2ccc(NC(C)=O)cc2)cc1 | 67% |  |  |  | 
COc1ccc(S(=O)(=O)Nc2ccc(C)c(O)c2)cc1 | 47% |  |  |  | 
COc1cc(C)c(S(=O)(=O)Nc2ccc(Cl)cc2)cc1C | > 70% |  |  |  | 
CC(C)(C)c1ccc(S(=O)(=O)Oc2ccccc2O)cc1 | 6% | 0.24 µM | > 70% | > 70% | IC50 [9]: 8.5 µM; IC50 [5]: 0.52 µM; IC50 [8]: 2.1 µM
CC(=O)Nc1ccccc1OS(=O)(=O)c1ccc(C)c(C)c1 | > 70% |  |  |  | 
Cc1ccc(NS(=O)(=O)c2cccc(Br)c2)cc1O |  | 6.3 µM | > 70% | 58% | Activity [2]: > 70%; Activity [7]: > 70%
COc1ccc(NS(=O)(=O)c2ccc(Cl)cc2)cc1 | > 70% |  |  |  | 
O=S(=O)(Nc1cccc(O)c1)c1ccc(Br)cc1 |  | 4.9 µM | > 70% | > 70% | Activity [2]: > 70%; Activity [7]: > 70%
Cc1ccc(Cl)cc1NS(=O)(=O)c1ccc(F)cc1 | > 70% |  |  |  | 
O=S(=O)(Nc1ccc(F)c(Cl)c1)c1ccc(F)cc1 | 45% |  |  |  | 
CC(O)c1ccccc1NS(=O)(=O)c1ccc(F)cc1 (stereo not drawn) | > 70% |  |  |  | 
COc1cc(C)c(S(=O)(=O)Nc2ccc(C(=O)O)cc2)cc1C | > 70% |  |  |  | 
COc1ccc(NS(=O)(=O)c2cc(C)ccc2C)cc1 | > 70% |  |  |  | 
Cc1cc(Br)c(OCC(=O)N/N=C/c2c(C)cc(O)cc2O)c(Br)c1 | 64% |  |  |  | 

Now from value to compound, other results behind:

Activity [1] | IC50 [3] | Activity [4] | Activity [6] | Structure (SMILES) | also measured
33% |  |  |  | Cc1cc(C)c(S(=O)(=O)Nc2ccc(O)cc2)c(C)c1 | 
8% | 1.5 µM | > 70% | > 70% | O=C(CSc1nccc(O)n1)Nc1cccc2nsnc12 | Activity [2]: > 70%; IC50 [5]: 1.1 µM; Activity [7]: > 70%
> 70% |  |  |  | O=C(CSc1ncccn1)Nc1cccc2nsnc12 | 
> 70% |  |  |  | C/C(=N\NC(=O)COc1ccc(C)cc1Br)c1ccc(O)cc1O | 
> 70% |  |  |  | COc1ccccc1OS(=O)(=O)c1ccc(NC(C)=O)cc1 | 
51% |  |  |  | COc1ccccc1OS(=O)(=O)c1ccc(C(C)(C)C)cc1 | 
29% | 33 µM | > 70% | > 70% | Clc1ccc(Cl)c(-c2ccc(CNc3nn[nH]n3)o2)c1 | Activity [2]: > 70%; Activity [7]: > 70%
 | 15 µM | > 70% | 53% | COc1ccc(S(=O)(=O)Nc2cccc(O)c2)c2c1CCCC2 | Activity [2]: > 70%; IC50 [8]: 13 µM
 | 3.3 µM | > 70% | > 70% | Cc1cc(C)c(S(=O)(=O)Nc2cccc(O)c2)cc1C | Activity [2]: 43%; Activity [7]: > 70%
> 70% |  |  |  | CC(=O)Nc1ccccc1NS(=O)(=O)c1c(C)c(C)cc(C)c1C | 
9% | 3 µM | > 70% | > 70% | O=S(=O)(Nc1ccc(O)c(Cl)c1)c1ccc(F)cc1 | IC50 [9]: 3.9 µM; IC50 [5]: 10 µM; Activity [7]: > 70%
> 70% |  |  |  | CC(=O)Nc1ccc(S(=O)(=O)Oc2ccc3c(c2)NCCC3)cc1 | 
39% |  |  |  | Cc1ccc(C)c(S(=O)(=O)Nc2ccc(O)cc2)c1 | 
 | 1 µM | > 70% |  | Cc1cc(S(=O)(=O)Nc2cccc(O)c2)c(C)cc1Cl | Activity [2]: 53%; IC50 [10]: 18 µM; Activity [7]: > 70%
> 70% |  |  |  | O=S(=O)(Nc1ccccc1CO)c1ccc(Cl)cc1 | 
25% | 7.1 µM | > 70% | > 70% | Cc1ccc(NS(=O)(=O)c2cccc(C(F)(F)F)c2)cc1O | Activity [2]: > 70%; Activity [7]: > 70%
